# GRIN3A LBD mod: binders of NR3A ligand-binding domain, primary screen, biophysical, differential scanning fluorimetry, uHTS; NR3A LBD differential scanning fluorimetry, Tm shift; 0% = protein alone, 100% = glycine-bound protein; AID 1259313, 2017; 340,000 compounds, 2.5% hits; Tm shift relative to glycine control, % at 25 µM;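 active = melting temperature shift of at least 10% of the positive control shift, at one fixed dose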
# UCH37 inh: inhibitors of human UCH37 deubiquitinase, primary screen, biochemical, Ub-AMC cleavage, fluorescence. Ubiquitin carboxyl-terminal hydrolase isozyme L5 (Homo sapiens), Q9Y5K5. purified proteasome/UCH37. inhibition, % (no concentration beside the values). 330,000 compounds, 0.33% hits. AID 588478, 2011;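 active = mean inhibition over replicate wells above about 20%, limit read from the data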;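 also: 0% = compound-free wells with enzyme and 100% = wells lacking proteasome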
# Target sequence (Q9Y5K5 whole entry, looked up): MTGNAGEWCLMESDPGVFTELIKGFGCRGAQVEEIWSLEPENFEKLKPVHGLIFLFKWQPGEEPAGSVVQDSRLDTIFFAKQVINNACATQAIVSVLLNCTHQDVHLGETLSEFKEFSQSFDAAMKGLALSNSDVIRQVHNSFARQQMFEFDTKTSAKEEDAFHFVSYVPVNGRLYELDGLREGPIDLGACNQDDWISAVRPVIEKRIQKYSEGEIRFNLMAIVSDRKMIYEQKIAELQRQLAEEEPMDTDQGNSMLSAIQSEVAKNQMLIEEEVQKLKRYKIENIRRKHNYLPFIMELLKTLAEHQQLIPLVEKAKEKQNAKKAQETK
#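 Test system – human UCH37 enzyme supplied as purified proteasome complex · Incubation – 30 min preincubation with enzyme, 25 min cleavage at room temperature · Detection – AMC fluorescence from Ub-AMC cleavage, excitation 355 nm, emission 460 nm · Benchmarks – no-proteasome wells (full inhibition) and compound-free wells (no inhibition)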
# NadD inh: inhibitors of S. aureus NadD, primary screen, biochemical, colorimetric, uHTS. 360,000 compounds, 0.78% hits. purified NadD enzyme, colorimetric absorbance read-out. Nicotinate-nucleotide adenylyltransferase NadD (Staphylococcus aureus N315). inhibition, % at 20 µM; in the data active = inhibition above about 26%
# ATG4B inh: ATG4B protease inhibitors, primary screen, biochemical, fluorescence, uHTS | Cysteine protease ATG4B (Homo sapiens), Q9Y4P1 | ATG4B cleavage of LC3-PLA2, NBD-HPC fluorescence, 1 h | inhibition, % at 8.33 µM | 340,000 compounds, 0.51% hits | AID 504462, 2011; in the data active = inhibition above about 40%
# SENP1 FRET inh: human SENP1 catalytic domain inhibitors, primary screen, biochemical, FRET, uHTS; recombinant SENP1 catalytic domain, CyPet-SUMO1-YPet FRET cleavage; 360,000 compounds, 0.21% hits; Sentrin-specific protease 1 (Homo sapiens), Q9P0U3; inhibition, % at 10 µM;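 active = inhibition at least 30% at 10 µM, raw YFP signal under a set limit, fluorescence ratio 0.5 to 1.5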;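 also: 0% = enzyme with DMSO and 100% = no enzyme wells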
# Target sequence (Q9P0U3 419-644 limits assumed): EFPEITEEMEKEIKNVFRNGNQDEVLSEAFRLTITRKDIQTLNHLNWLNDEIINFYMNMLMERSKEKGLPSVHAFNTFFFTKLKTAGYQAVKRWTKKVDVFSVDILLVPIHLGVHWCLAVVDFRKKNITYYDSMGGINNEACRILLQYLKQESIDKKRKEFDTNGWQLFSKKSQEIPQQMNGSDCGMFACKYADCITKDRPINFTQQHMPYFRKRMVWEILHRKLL
#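 Test system: human SENP1 catalytic domain; medium: Tris pH 8 buffer plus EDTA, NaCl, BME, BSA, NP40, catalase; incubation: 50 min reaction at room temperature; technique: FRET, CFP and YFP emission; controls: no-enzyme low control and enzyme-plus-DMSO high control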
# An asterisk follows results filed as active; i = inactive; . = not tested or not shown; ! = a repeat was not active. Sampled rows, rich in hits. Any-hit rate of the full collection: about 3.6%.
SMILES,GRIN3A LBD mod,UCH37 inh,NadD inh,ATG4B inh,SENP1 FRET inh
Cc1ccc(O)c(-c2cc(C(=O)NCc3ccc4c(c3)OCO4)[nH]n2)c1,-17.9,-9.0,2.4,-0.2,1.2
CC(=O)OC(C)C1C2=C(C(=O)CC1(C)O)C(=O)c1c(ccc(-c3ccc4c(c3O)C(=O)C3=C(C4=O)C(C(C)OC(C)=O)C(C)(O)CC3=O)c1O)C2=O (stereo not drawn),-1.0,.,45.0*,-4.5,25.7
CC[C@@]1(O)C(=O)OCc2c1cc1n(c2=O)Cc2cc3c(CN(C)C)c(O)ccc3nc2-1,-0.9,-62.4,-4.6,-18.0,-31.7
COc1cc2c(cc1NC(=O)COC(=O)c1ccccc1)oc1ccccc12,.,-15.2,.,.,.
O=C(NC(Nc1nc2ccc([N+](=O)[O-])cc2s1)(C(F)(F)F)C(F)(F)F)c1ccccc1Cl,13.0*,4.4,-1.0,-6.9,-24.4
CCN(CC(=O)Nc1ccc(NC(C)=O)cc1)C(=O)c1cc(-c2ccccc2)nn1-c1ccccc1,-1.0,2.6,0.0,-9.5,0.5
O=C(Cn1cc(C=NNC(=O)c2cccc3ccccc23)c2ccccc21)Nc1ccc(F)cc1,.,-73.2,.,.,.
Clc1ccccc1C=NNC1=Nc2cccc3cccc1c23,.,8.0,.,.,.
COC(=O)Cn1c(=NC(=O)C(C)C)sc2c(C)cc(C)cc21,20.4*,0.2,-5.8,-3.1,-0.1
N#CC12CCCCC1CC1CCCCC1(C#N)N2CCO (stereo not drawn),-4.2,5.8,-5.0,-5.1,-1.2
Oc1ccccc1C=NCCN=Cc1ccccc1O,0.3,3.1,-0.2,9.4,-5.4
NC(=NOC(=O)COc1ccc([N+](=O)[O-])cc1)c1ccncc1,.,1.5,.,.,.
COc1ccc(/C=N/c2oc(-c3ccccc3)cc2C#N)cc1OC,36.6*,.,-0.9,-10.4,-1.9
Cc1cc(Nc2ccc([N+](=O)[O-])cc2)nc2ccccc12,39.3*,1.4,4.1,-19.2,-30.2
COc1ccc(C(c2nnnn2C(C)(C)C)N2CCN(c3nc4ccccc4s3)CC2)cc1 (stereo not drawn),12.8*,-2.1,1.0,-3.2,2.9
CC(NC(=O)c1ccccc1Cl)c1nnc(SCC(=O)Nc2ccc(C(=O)O)cc2)n1C (stereo not drawn),15.8*,0.8,6.7,1.1,3.7
CNC(=O)Cc1csc2ccc(C)cc12,13.9*,2.9,-0.9,-11.1,1.1
O=C(O)c1ccc(N=N/C(=N\Nc2ccc(C(=O)O)cc2)c2ccccc2)cc1,23.2*,.,-1.2,6.8,4.3
CCOC(=O)c1[nH]c(C)c(/C(O)=C2\C(=O)C(=O)N(CCN(C)C)C2c2ccncc2)c1C (stereo not drawn),0.1,29.2*,2.2,-0.9,0.7
CCOC(=O)c1sc(NC(=O)CSc2nc(C)cc(C)n2)c(C#N)c1C,-6.7,6.4,0.8,-2.3,-3.5
COc1ccc(/C=C2\N=C3CCCCCN3C2=O)cc1OC,-6.9,9.0,2.6,-0.1,-11.5
Oc1ccc(/C=N/Nc2ncc(Br)cn2)c(O)c1,31.1*,.,0.9,1.0,0.7
O=C1N/C(=N/Nc2ccccc2)S/C1=C\c1ccccc1,10.5*,-4.2,12.6,8.5,104.8*
Cc1cccc2cc(CN(C(=S)NCC(C)C)C3CCCC3)c(=O)[nH]c12,13.1*,-0.8,-3.4,-5.4,2.2
NS(=O)(=O)c1ccc(CNC(=O)c2ccc(Cl)c(S(=O)(=O)NCc3ccccc3)c2)cc1,-3.8,-2.1,-1.8,-19.0,1.8
SMILES,GRIN3A LBD mod,UCH37 inh,NadD inh,ATG4B inh,SENP1 FRET inh
N#C/C(=N\Nc1ccc(Cl)c(Cl)c1)C(=O)C1CC1,12.0*,.,-4.6,12.3,1.0
CCOC(=O)C1CCN(C(=O)COC(=O)c2ccc([N+](=O)[O-])o2)CC1,2.3,20.1*,-3.0,-3.7,1.9
Brc1ccccc1C=NNc1nc2ccccc2o1,.,-5.0,.,.,.
O=C(COC(=O)c1cccc(NS(=O)(=O)/C=C/c2ccccc2)c1)Nc1ccccc1OC(F)F,18.6*,4.8,-3.1,-0.1,0.2
O=C(Nc1ccc(Cl)c(Cl)c1)c1cccc(S(=O)(=O)NCc2cccnc2)c1,10.6*,1.9,2.9,-4.3,-0.4
COc1cccc(NC(=S)N(Cc2cccc(Br)c2)CC2CCC(C(=O)O)CC2)c1 (stereo not drawn),17.0*,0.9,4.7,0.1,3.2
CCCc1ccc(-c2cc(C(=O)NCCc3ccc(S(N)(=O)=O)cc3)c3ccccc3n2)cc1,12.3*,-24.0,27.3,-23.4,3.3
CCOC(=O)C1=C(C)N=c2s/c(=C\c3ccc(OCC(=O)O)cc3)c(=O)n2C1c1ccccc1OC (stereo not drawn),2.8,.,9.4,-3.0,-26.1
O=C(NCCCN1CCCCCC1)c1ccc2c(c1)NC(=O)C(N1CCOCC1)S2 (stereo not drawn),0.1,22.5*,13.6,-14.6,-6.8
CC1(C)SC(=S)N(NC(=O)Nc2ccccc2)C1N(O)C(=O)Nc1cccc2ccccc12 (stereo not drawn),21.0*,1.6,0.8,-33.2,0.5
Cc1ccc(C)c(S(=O)(=O)N2CCC3(CC2)OCCN3S(=O)(=O)c2cccs2)c1,-0.4,3.7,-7.5,-2.2,1.0
Cc1ccc(CN2CCN(N=C/C=C/c3ccccc3[N+](=O)[O-])CC2)cc1,.,4.6,.,.,.
O=C(COC(=O)COc1cccc(F)c1)NCCC1=CCCCC1,0.4,6.4,-3.7,-5.6,3.2
CCOC(=O)c1c(C)[nH]c(C(=O)COC(=O)/C=C/c2cccc(OC)c2OC)c1C,1.5,-40.5,-3.2,4.0,2.5
COc1ccc(N(C)C(=O)c2cnc(N3CCN(c4ncccn4)CC3)c3ccccc23)cc1,768.9*,3.9,0.2,-1.1,4.8
CCOc1ccc2c(c1)C(=O)c1cc(OCC(=O)O)ccc1-2,-1.2,6.5,-3.5,6.1,1.0
CNc1oc(C)nc1S(=O)(=O)c1ccccc1,15.0*,-6.0,-7.2,-3.9,1.8
O=C(CSc1nnc(CCCN2C(=O)c3cccc4cccc(c34)C2=O)n1-c1ccccc1)NCCCO,13.1*,-6.4,2.8,-10.9,3.9
CC(CC(=O)Nc1cc(Cl)ccc1Cl)=NNC(=O)c1ccco1,.,1.5,.,.,.
CC(=O)Nc1ccc2nc(NC(=O)COc3ccc(C)cc3)sc2c1,-0.6,3.4,-7.7,-14.7,-0.2
COc1cc(NC(=O)c2ccc3c(c2)OCCO3)ccc1NC(=O)c1ccccc1Cl,29.1*,-2.3,-5.0,-12.2,-1.7
O=C1NC(=Nc2cccc(O)c2)S/C1=C\c1cccnc1,8.3,.,3.5,8.3,0.6
Cc1ccccc1C(=O)Nc1ccc(C(=O)N/N=C/c2ccc(O)cc2)cc1,28.0*,.,-5.1,-7.7,2.0
Cc1ccccc1C=NNC(=O)Cn1nnc(N)n1,.,4.5,.,.,.
Cc1ccc(NS(=O)(=O)c2ccc(NC(=O)c3ccc(Br)o3)cc2)c(C)c1,10.7*,1.7,4.2,-24.7,-2.3
Nc1cc(N)cc(-c2nc3ccccc3[nH]2)c1,-2.6,-8.6,-0.8,-2.1,-0.7
Cc1nn(-c2ccccc2)c(C)c1/C=N/NC(=O)CSc1nnc(SCc2cccc3ccccc23)s1,15.7*,.,20.7,7.5,2.3
Cc1ccc(Cl)c(OC(=O)c2ccc(N3CCOCC3)c([N+](=O)[O-])c2)c1,22.1*,5.2,-3.6,-6.6,1.9
COC(=O)/C=C1\SC(=Nc2ccc(OC)cc2)NC1=O,-0.1,6.1,7.5,0.0,0.9
